From PubChem
S100A4 MyoIIA = inhibitors of human S100A4 binding to myosin IIA peptide | S100A4/TAMRA-MyoIIA peptide fluorescence polarization | inhibition, % at 10.7 µM | 0.14% of 360,000 active;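 active means mean inhibition of at least 70% across replicates, with every replicate also reaching that level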
Target sequence (P26447 whole entry, looked up): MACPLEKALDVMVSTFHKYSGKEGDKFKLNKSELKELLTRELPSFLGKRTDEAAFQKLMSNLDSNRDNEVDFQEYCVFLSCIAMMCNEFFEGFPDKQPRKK
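incubation = readout 5 min after mixing, signal stable up to 60 min | system = S100A4 monomer protein | buffer or medium = HEPES pH 7.2 with CaCl2, KCl, NaCl, DTT, Triton | benchmarks = neutral control DMSO, positive control TFP | also added = fluorescent myosin IIA peptide, 5 nM | compound dosing = one concentration per compound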
PKA-R1A activ = activators of PKA-R1A complex. AID 504707. activation, % at 11.4 µM. PKA-R1A dissociation, Cy5-IP20 fluorescence polarization; scaled: DMSO 0%, 113 µM cGMP 100%. P00514+P68181. 0.083% of 340,000 active;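 active means percent activation above the mean of all tested compounds plus 3 SD, cut at about 19% in these data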;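 further: higher means more PKAc released from R1A so a rise in polarization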
CRFBP-R2 block = antagonists of CRF-binding protein/CRF-R2 receptor complex | inhibition, % at 11.8 µM | HEK293 CRF-R2/CRF-BP, CRF-induced calcium fluorescence | 0.59% of 350,000 active | AID 588475;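 active means inhibition of the ligand-induced calcium signal above about 50% at the single tested concentration, limit read from the data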
SIRT5 block = sirtuin-5 (human) deacylase inhibition; Q9NXA8; Purified SirT5, succinyl-peptide AMC, trypsin-coupled fluorescence; inhibition, % at 15 µM; 1.1% of 330,000 active; in the data active means inhibition above about 15%
Target sequence (Q9NXA8 whole entry, looked up): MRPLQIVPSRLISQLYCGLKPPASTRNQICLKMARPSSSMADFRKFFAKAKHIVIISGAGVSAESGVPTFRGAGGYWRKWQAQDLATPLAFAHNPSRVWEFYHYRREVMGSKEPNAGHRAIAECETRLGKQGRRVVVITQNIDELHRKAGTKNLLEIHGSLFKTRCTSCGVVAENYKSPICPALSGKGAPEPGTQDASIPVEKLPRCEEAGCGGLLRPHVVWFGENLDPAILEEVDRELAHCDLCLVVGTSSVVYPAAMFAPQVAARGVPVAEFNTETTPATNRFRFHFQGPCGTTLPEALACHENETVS
PKA-R2B act = activators of human PKA-R2B complex | P22694+P31323 | PKA-R2B holoenzyme dissociation, Cy5-IP20 fluorescence polarization; R2B truncated from residue 108, S112A mutant; 0% DMSO only, 100% 113 µM cGMP | activation, % at 11.4 µM | 0.079% of 340,000 active;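 active means activation above a cutoff set at the mean over all compounds plus 3 SD, cut at about 18% in these data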;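 further: higher means more holoenzyme dissociation and a rise in polarization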
Numbers without * were called inactive; nt = not tested or not shown. Hits are enriched below; roughly 1.5% of the tested compounds scored in any of these assays.

SMILES	S100A4 MyoIIA	PKA-R1A activ	CRFBP-R2 block	SIRT5 block	PKA-R2B act
C[C@H]1CN([C@@H](C)CO)C(=O)c2cccc(NC(=O)CCCCCC(=O)Nc3ccccc3N)c2O[C@H]1CN(C)C(=O)NC1CCCCC1	-4	nt	nt	3	nt
CCOc1ccccc1NC(=O)C1CCCN1S(=O)(=O)c1ccccc1C(F)(F)F (stereo not drawn)	0	-13	82*	-10	3
COc1ccc2c3c(n(C)c2c1)[C@@H](CO)N(C(=O)NC(C)C)CC31CN(CC2CCOCC2)C1	4	nt	nt	-2	nt
CCC(=O)N1CC2(C1)CN(CC1CCOCC1)[C@@H](CO)c1c2c2ccc(OC)cc2n1C	54	nt	nt	nt	nt
CCN1CCN(C(=O)/C=C/c2ccc(OC)cc2)CC1	-16	-6	-1	0	0
COc1cccc(C(=O)N2C[C@H]3[C@@H](c4ccccc42)[C@@H](CO)N3C(=O)c2ccccc2)c1	-8	nt	nt	-1	nt
COc1cccc(CN2CCC(Oc3ccc(C(=O)NCc4ccccn4)cc3)CC2)c1O	-3	-4	107*	-1	5
CN(C)C(=O)c1cccc(-c2ccccc2[C@@H]2[C@@H](C#N)N(C(=O)C3CC3)[C@@H]2CO)c1	0	nt	nt	4	nt
COc1cccc(-c2ccc3c(c2)[C@H]2[C@H](CCN2C(=O)NC2CCCCC2)[C@H](CO)N3C)c1	56	nt	nt	-5	nt
Cc1noc(C)c1S(=O)(=O)N(C)C[C@H]1OCCCC[C@@H](C)Oc2ccc(NC(=O)NC(C)C)cc2C(=O)N([C@@H](C)CO)C[C@@H]1C	-1	nt	nt	3	nt
Cc1ccc(CSC(Nc2ccc(F)cc2)=C(C#N)C#N)cc1	4	0	72*	0	9
Nc1cccc2cc(S(=O)(=O)O)ccc12	42	3	19	57*	-7
C[C@@H]1CN([C@@H](C)CO)C(=O)c2cc(NC(=O)C3CCCCC3)ccc2O[C@@H]1CN(C)CC1CC1	5	nt	nt	-7	nt
COc1cccc(CNC(=O)[C@@H]2CCCN2)c1	2	nt	nt	25*	nt
CCCC#Cc1cnc2c(c1)C(=O)N([C@H](C)CO)C[C@@H](C)[C@@H](CN(C)C(=O)NC1CCCC1)O2	4	nt	nt	-5	nt
C[C@@H]1CN([C@H](C)CO)C(=O)c2cccc(NC(=O)c3ccc(-c4nccs4)cc3)c2O[C@@H]1CN(C)S(=O)(=O)c1cn(C)cn1	8	nt	nt	-9	nt
O=C(C[C@H]1C[C@@H]2c3cc(NC(=O)C4CCC4)ccc3O[C@@H]2[C@H](CO)O1)NCC(F)(F)F	-5	nt	nt	-2	nt
COc1ccc(-n2c(O)c(/C=C3\C=Nc4ccccc43)c(=O)[nH]c2=O)cc1	9	-2	-56	39*	-8
CCn1nc(C)c(NC(=O)Nc2cccc(Cl)c2Cl)c1C	-2	7	53*	-1	-3
CCC(c1nnnn1C(C)(C)C)N1CCN(Cc2ccccc2OC)CC1 (stereo not drawn)	0	-11	-21	17*	-12
COc1ccc2c3c([nH]c2c1)[C@@H](CO)NCC31CCN(Cc2ccc(F)cc2)CC1	nt	nt	nt	-4	nt
C[C@@H]1CN([C@H](C)CO)C(=O)Cc2cc(NS(=O)(=O)c3ccc(Cl)cc3)ccc2O[C@H]1CN(C)S(C)(=O)=O	-1	nt	nt	-6	nt
COc1cccc(C(=O)Oc2ccc(/C=N/Nc3ccc(C(=O)O)cc3)cc2OC)c1	1	-7	2	8	-4
CCCNC(=O)c1cc2c(c(-c3cccc(-c4cccc(OC)c4)c3)n1)[C@H](CCO)N([S@@](=O)C(C)(C)C)C2	-37	nt	nt	18*	nt
Cc1c(C(=O)Nc2cccc([N+](=O)[O-])c2)sc2ncn(CC(=O)N3CCOCC3)c(=O)c12	-2	-12	87*	1	-14
COc1ccc(S(=O)(=O)N2C[C@H](O)COC[C@H]3O[C@H](CC(=O)N(C)C)CC[C@@H]32)cc1	9	nt	nt	-1	nt
O=C(N/N=C/c1ccccc1Cl)C1CC1	-3	1	77*	-5	-2
Cc1c(NC(=S)NC(=O)c2sc3ccccc3c2Cl)cccc1C(=O)O	0	2	23	36*	3
C[C@@H]1CCCCO[C@@H](CN(C)S(=O)(=O)c2ccc(F)cc2)[C@H](C)CN([C@H](C)CO)C(=O)c2cc(NC(=O)Nc3ccc4c(c3)OCO4)ccc2O1	-2	nt	nt	5	nt
Cc1ccc(NC(=O)c2ccc3c(c2)CCN3S(C)(=O)=O)cc1	-12	-1	-14	20*	-3
